In brackets after ≈: the same amount, converted by molar mass.
Key:
Staphylococcus aureus [1] = assay: Antibacterial activity against tetracycline-susceptible Staphylococcus aureus ATCC 13709 Smith isolate SA100; type: functional
Method in brief: (§1)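 Broth microdilution MIC following CLSI methods in cation-adjusted Mueller Hinton broth, prepared fresh and held at 4 °C before testing. Defibrinated horse blood added to the medium where appropriate. Runs accepted when quality control ranges for comparator antibiotics and ATCC QC strains were met.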

Staphylococcus aureus [2] = assay: Antibacterial activity against tetracycline-resistant Staphylococcus aureus isolate SA161 expressing TetM gene; type: functional; method in brief: as §1
Staphylococcus aureus [3] = assay: Antibacterial activity against tetracycline-resistant Staphylococcus aureus isolate SA158 expressing TetK gene; type: functional
Streptococcus pneumoniae [4] = assay: Antibacterial activity against Streptococcus pneumoniae ATCC 49619 isolate 106; type: functional
Method in brief: (§2)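 MIC by broth microdilution in liquid medium per CLSI, in cation-adjusted Mueller Hinton broth made fresh and held at 4 °C before testing. Horse blood (defibrinated) added to the medium where appropriate. Runs were accepted only when the comparator antibiotics and ATCC QC strains fell within their recommended ranges.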

Streptococcus pneumoniae [5] = assay: Antibacterial activity against tetracycline-resistant Streptococcus pneumoniae isolate 160 expressing tetM gene; type: functional
Escherichia coli [6] = assay: Antibacterial activity against Escherichia coli ATCC 25922 isolate 107; type: functional; method in brief: as §2
Escherichia coli [7] = assay: Antibacterial activity against Escherichia coli isolate EC155 expressing tetA gene; type: functional; method in brief: as §2
Klebsiella pneumoniae = assay: Antibacterial activity against Klebsiella pneumoniae ATCC 13883; type: functional; method in brief: as §2
Staphylococcus aureus [8] = assay: Antibacterial activity against Staphylococcus aureus ATCC 13709 infected in CD-1 mouse assessed as increase in survival at 3 mg/kg, iv administered as single dose 1 hr post infection measured after 48 hrs post infection; type: functional
Method in brief: (§3)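 Mouse septicemia screen: S. aureus grown to log phase, diluted in 5% mucin to give 90% mortality within 48 h, inoculum 1.98 × 10⁶ CFU/mouse, 0.5 mL intraperitoneal into female CD-1 mice (18−20 g). Six mice per group. Single 30 mg/kg oral gavage or 3 mg/kg IV dose 1 h post infection. Infection controls received sterile water vehicle. Survival recorded at 48 h.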

Staphylococcus aureus [9] = assay: Antibacterial activity against Staphylococcus aureus ATCC 13709 infected in CD-1 mouse assessed as increase in survival at 30 mg/kg, po administered as single dose 1 hr post infection measured after 48 hrs post infection; type: functional; method in brief: as §3
[10] = Oral bioavailability in rat; type: ADME, organism-based; settings: in vivo
Staphylococcus aureus [11] = assay: Antibacterial activity against methicillin-resistant Staphylococcus aureus VL-137; type: functional; method in brief: as §1
Streptococcus pneumoniae [12] = assay: Antibacterial activity against Streptococcus pneumoniae SPN160; type: functional; method in brief: as §1
Haemophilus influenzae [13] = assay: Antibacterial activity against Haemophilus influenzae 551; type: functional; method in brief: as §2
Streptococcus pyogenes = assay: Antibacterial activity against Streptococcus pyogenes; type: functional; method in brief: as §2
Moraxella catarrhalis = assay: Antibacterial activity against Moraxella catarrhalis; type: functional; method in brief: as §2
Acinetobacter baumannii = assay: Antibacterial activity against Acinetobacter baumannii; type: functional; method in brief: as §2
Staphylococcus aureus [14] = assay: Antibacterial activity against methicillin-resistant Staphylococcus aureus VL-137 infected in neutropenic Balb/c mouse assessed as reduction in lung CFU at 50 mg/kg, po administered 2 and 12 hrs post infection measured 24 hrs post treatment; type: functional
Method in brief: (§4)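 Female Balb/c mice (18−20 g) made neutropenic with IP cyclophosphamide, 150 and 100 mg/kg on days −4 and −1. Intranasal infection under light anesthesia. Treatment at 2 and 12 h post infection, oral 50 mg/kg/dose or IV 10 mg/kg/dose, six mice per group. At 24 h lungs were homogenized and plated on TSA (37 °C, 5% CO₂, overnight). Read-out is CFU/g lung.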

Staphylococcus aureus [15] = assay: Antibacterial activity against methicillin-resistant Staphylococcus aureus VL-137 infected in neutropenic Balb/c mouse assessed as reduction in lung CFU at 10 mg/kg, iv administered 2 and 12 hrs post infection measured 24 hrs post treatment; type: functional; method in brief: as §4
Haemophilus influenzae [16] = assay: Antibacterial activity against Haemophilus influenzae 551 infected in immunocompetent Sprague-Dawley rat assessed as reduction in lung CFU per gram of tissue at 100 mg/kg, po administered 5, 24 and 48 hrs post infection measured after 72 hrs; type: functional
Method in brief: (§5)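 Male Sprague-Dawley rats (175–200 g), immunocompetent, infected intratracheally with H. influenzae 551 (0.05 mL) under light anesthesia. Dosing at 5, 24 and 48 h post infection: test agent 100 mg/kg/dose orally or 25 mg/kg/dose IV; azithromycin 50 mg/kg/dose orally. Six rats per dose. Lungs removed 72 h after treatment began, homogenized, serially diluted, plated on TSA-II, incubated overnight at 37 °C in 5% CO2; CFU/g lung calculated.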

Haemophilus influenzae [17] = assay: Antibacterial activity against Haemophilus influenzae 551 infected in immunocompetent Sprague-Dawley rat assessed as reduction in lung CFU per gram of tissue at 25 mg/kg, iv administered 5, 24 and 48 hrs post infection measured after 72 hrs; type: functional; method in brief: as §5
Streptococcus pneumoniae [18] = assay: Antibacterial activity against Streptococcus pneumoniae 1629 infected in immunocompetent CD-1 mouse infection model assessed as reduction in lung CFU at 30 mg/kg, po administered 5, 24 and 36 hrs post infection measured 48 hrs post treatment
Staphylococcus aureus [19] = assay: Antibacterial activity against Staphylococcus aureus ATCC 13709 infected in po dosed CD-1 mouse assessed as increase in survival administered as single dose 1 hr post infection measured after 48 hrs post infection; type: functional; settings: ATCC 13709, po, read-out: PD50
[20] = (§6) Oral bioavailability in CD1 mouse at 30 mg/kg; type: ADME, organism-based; settings: CD1, mouse, in vivo
[21] = Oral bioavailability in human; type: ADME, organism-based; settings: in vivo
Haemophilus influenzae [22] = assay: Antibacterial activity against Haemophilus influenzae 551 infected in immunocompetent Sprague-Dawley rat assessed as reduction in lung CFU per gram of tissue at 50 mg/kg, po administered 5, 24 and 48 hrs post infection measured after 72 hrs; type: functional; method in brief: as §5
Mus musculus = assay: as §6; type: ADME, organism-based; settings: mouse, in vivo, BLD = below limit of detection

Compound	MIC (Staphylococcus aureus [1]) [µg/mL]	MIC (Staphylococcus aureus [2]) [µg/mL]	MIC (Staphylococcus aureus [3]) [µg/mL]	MIC (Streptococcus pneumoniae [4]) [µg/mL]	MIC (Streptococcus pneumoniae [5]) [µg/mL]	MIC (Escherichia coli [6]) [µg/mL]	MIC (Escherichia coli [7]) [µg/mL]	MIC (Klebsiella pneumoniae) [µg/mL]	survival at 3 mg/kg (Staphylococcus aureus [8]) [%]	survival at 30 mg/kg (Staphylococcus aureus [9]) [%]	MIC50 (Staphylococcus aureus [11]) [µg/mL]	MIC90 (Staphylococcus aureus [11]) [µg/mL]	MIC50 (Streptococcus pneumoniae [12]) [µg/mL]	MIC90 (Streptococcus pneumoniae [12]) [µg/mL]	MIC50 (Haemophilus influenzae [13]) [µg/mL]	MIC90 (Haemophilus influenzae [13]) [µg/mL]	MIC50 (Streptococcus pyogenes) [µg/mL]	MIC90 (Streptococcus pyogenes) [µg/mL]	MIC50 (Moraxella catarrhalis) [µg/mL]	MIC90 (Moraxella catarrhalis) [µg/mL]	further results
CN(C)[C@@H]1C(O)=C(C(N)=O)C(=O)[C@@]2(O)C(O)=C3C(=O)c4c(O)c(NC(=O)[C@@H]5CCCN5C)cc(F)c4C[C@H]3C[C@@H]12 [TP-271]	0.13 (≈ 0.233 µM)	0.25 (≈ 0.448 µM)	0.13 (≈ 0.233 µM)	0.016 (≈ 0.0286 µM)	0.016 (≈ 0.0286 µM)	0.25 (≈ 0.448 µM)	8 (≈ 14.3 µM)	2 (≈ 3.58 µM)	100	100	0.031 (≈ 0.0555 µM)	0.13 (≈ 0.233 µM)	0.016 (≈ 0.0286 µM)	0.016 (≈ 0.0286 µM)	0.25 (≈ 0.448 µM)	0.5 (≈ 0.895 µM)	0.016 (≈ 0.0286 µM)	0.016 (≈ 0.0286 µM)	0.016 (≈ 0.0286 µM)	0.016 (≈ 0.0286 µM)	bioavailability [10]: 5.7%; MIC (Streptococcus pneumoniae [12]): 0.016 µg/mL (≈ 0.0286 µM); MIC (Streptococcus pyogenes): 0.016 µg/mL (≈ 0.0286 µM); MIC (Moraxella catarrhalis): 0.016 µg/mL (≈ 0.0286 µM); MIC50 (Acinetobacter baumannii): 0.13 µg/mL (≈ 0.233 µM); MIC90 (Acinetobacter baumannii): 1 µg/mL (≈ 1.79 µM); log10CFU/g (Staphylococcus aureus [14]): 1.99; log10CFU/g (Staphylococcus aureus [15]): 3.03; log10CFU/g (Haemophilus influenzae [16]): 1.77; log10CFU/g (Haemophilus influenzae [17]): 4.87; log10CFU/g (Streptococcus pneumoniae [18]): 4.75
CN(C)[C@@H]1C(O)=C(C(N)=O)C(=O)[C@@]2(O)C(O)=C3C(=O)c4c(O)cccc4[C@@](C)(O)[C@H]3C[C@@H]12 [TETRACYCLINE]	1 (≈ 2.25 µM)	> 32	–	0.25 (≈ 0.563 µM)	–	2 (≈ 4.5 µM)	> 32	4 (≈ 9 µM)	100	100	–	–	–	–	–	–	–	–	–	–	ED50 (Staphylococcus aureus [19]): 6.9 mg/kg; bioavailability [20]: 6.3%; bioavailability [21]: 50%
CC[C@H]1OC(=O)[C@H](C)[C@@H](O[C@H]2C[C@@](C)(OC)[C@@H](O)[C@H](C)O2)[C@H](C)[C@@H](O[C@@H]2O[C@H](C)C[C@H](N(C)C)[C@H]2O)[C@](C)(O)C[C@@H](C)CN(C)[C@H](C)[C@@H](O)[C@]1(C)O [AZITHROMYCIN]	–	–	–	–	–	–	–	–	–	–	–	–	–	–	–	–	–	–	–	–	log10CFU/g (Haemophilus influenzae [22]): >=6
CN(C)c1cc(NC(=O)CNC(C)(C)C)c(O)c2c1C[C@H]1C[C@H]3[C@H](N(C)C)C(O)=C(C(N)=O)C(=O)[C@@]3(O)C(O)=C1C2=O [TIGECYCLINE]	0.063 (≈ 0.108 µM)	0.13 (≈ 0.222 µM)	0.063 (≈ 0.108 µM)	0.016 (≈ 0.0273 µM)	0.016 (≈ 0.0273 µM)	0.125 (≈ 0.213 µM)	0.5 (≈ 0.854 µM)	0.125 (≈ 0.213 µM)	100	0	–	–	–	–	–	–	–	–	–	–	F (Mus musculus): BLD
CN(C)c1cc(CNCC(C)(C)C)c(O)c2c1C[C@H]1C[C@H]3[C@H](N(C)C)C(O)=C(C(N)=O)C(=O)[C@@]3(O)C(O)=C1C2=O [OMADACYCLINE]	0.5 (≈ 0.898 µM)	2 (≈ 3.59 µM)	0.25 (≈ 0.449 µM)	0.031 (≈ 0.0557 µM)	0.125 (≈ 0.225 µM)	2 (≈ 3.59 µM)	16 (≈ 28.7 µM)	2 (≈ 3.59 µM)	100	33	–	–	–	–	–	–	–	–	–	–	ED50 (Staphylococcus aureus [19]): 30.3 mg/kg; bioavailability [20]: 1.5%; bioavailability [10]: 0.7%; bioavailability [21]: 33%
CN(C)[C@@H]1C(O)=C(C(N)=O)C(=O)[C@@]2(O)C(O)=C3C(=O)c4c(O)c(NC(=O)[C@@H]5CCN5C)cc(F)c4C[C@H]3C[C@@H]12	0.016 (≈ 0.0294 µM)	0.016 (≈ 0.0294 µM)	0.016 (≈ 0.0294 µM)	0.016 (≈ 0.0294 µM)	0.016 (≈ 0.0294 µM)	0.016 (≈ 0.0294 µM)	1 (≈ 1.84 µM)	0.063 (≈ 0.116 µM)	100	83	0.031 (≈ 0.0569 µM)	1 (≈ 1.84 µM)	0.016 (≈ 0.0294 µM)	0.016 (≈ 0.0294 µM)	0.063 (≈ 0.116 µM)	0.25 (≈ 0.459 µM)	0.016 (≈ 0.0294 µM)	0.016 (≈ 0.0294 µM)	0.016 (≈ 0.0294 µM)	0.016 (≈ 0.0294 µM)	ED50 (Staphylococcus aureus [19]): 14.3 mg/kg; bioavailability [10]: 4.6%; MIC (Streptococcus pneumoniae [12]): 0.016 µg/mL (≈ 0.0294 µM); MIC (Streptococcus pyogenes): 0.016 µg/mL (≈ 0.0294 µM); MIC (Moraxella catarrhalis): 0.016 µg/mL (≈ 0.0294 µM); MIC50 (Acinetobacter baumannii): 0.13 µg/mL (≈ 0.239 µM); MIC90 (Acinetobacter baumannii): 1 µg/mL (≈ 1.84 µM)
C[C@H]1COc2c(N3CCN(C)CC3)c(F)cc3c(=O)c(C(=O)O)cn1c23.C[C@H]1COc2c(N3CCN(C)CC3)c(F)cc3c(=O)c(C(=O)O)cn1c23.O [LEVOFLOXACIN]	–	–	–	–	–	–	–	–	–	–	16	> 32	1	1	0.016	0.031	0.5	2	0.031	0.063	MIC (Haemophilus influenzae [13]): 0.016 µg/mL; MIC50 (Acinetobacter baumannii): 4 µg/mL; MIC90 (Acinetobacter baumannii): 32 µg/mL
CN(C)[C@@H]1C(O)=C(C(N)=O)C(=O)[C@@]2(O)C(O)=C3C(=O)c4c(O)c(NC(=O)c5ccccn5)cc(F)c4C[C@H]3C[C@@H]12	0.13 (≈ 0.235 µM)	0.13 (≈ 0.235 µM)	0.13 (≈ 0.235 µM)	4 (≈ 7.24 µM)	8 (≈ 14.5 µM)	> 32	> 32	> 32	0	0	–	–	–	–	–	–	–	–	–	–	ED50 (Staphylococcus aureus [19]): > 30 mg/kg
CC(=O)NC[C@H]1CN(c2ccc(N3CCOCC3)c(F)c2)C(=O)O1 [LINEZOLID]	–	–	–	–	–	–	–	–	–	–	2 (≈ 5.93 µM)	4 (≈ 11.9 µM)	1 (≈ 2.96 µM)	1 (≈ 2.96 µM)	8 (≈ 23.7 µM)	16 (≈ 47.4 µM)	1 (≈ 2.96 µM)	2 (≈ 5.93 µM)	8 (≈ 23.7 µM)	8 (≈ 23.7 µM)	MIC (Haemophilus influenzae [13]): 8 µg/mL (≈ 23.7 µM); MIC (Streptococcus pyogenes): 1 µg/mL (≈ 2.96 µM); log10CFU/g (Staphylococcus aureus [14]): 2.46; log10CFU/g (Staphylococcus aureus [15]): 1.29; log10CFU/g (Streptococcus pneumoniae [18]): 3.56
